Data taken from ChEMBL document CHEMBL1149106, “Design, synthesis, and evaluation of aza-peptide epoxides as selective and potent inhibitors of caspases-1, -3, -6, and -8” (J Med Chem, 2004).
Active and inactive are the calls of the source. No cut-off for these calls is given here.

Key:
Caspase-3 (Homo sapiens) [1] = target: T1, Caspase-3 (Homo sapiens) (UniProt P42574); assay: Second-order inhibition rate of caspase-3 was determined by progress curve method
T1 sequence (whole entry): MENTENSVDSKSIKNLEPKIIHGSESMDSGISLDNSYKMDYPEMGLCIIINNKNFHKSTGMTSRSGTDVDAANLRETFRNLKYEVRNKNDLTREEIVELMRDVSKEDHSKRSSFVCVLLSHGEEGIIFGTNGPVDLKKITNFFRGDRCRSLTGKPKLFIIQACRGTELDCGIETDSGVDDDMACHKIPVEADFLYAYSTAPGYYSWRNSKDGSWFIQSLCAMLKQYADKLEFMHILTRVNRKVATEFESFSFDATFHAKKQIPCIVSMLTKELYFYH
Procedure, shortened: (§1)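 Caspases-3, -6 and -8 were assayed in 50 mM HEPES, 100 mM NaCl, 0.1% (w/v) CHAPS, 10% (w/v) sucrose and 10 mM DTT, pH 7.4. Substrate: Cbz-DEVD-AFC or Cbz-DEVD-AMC.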

Caspase-6 (Homo sapiens) [2] = target: T2, Caspase-6 (Homo sapiens) (UniProt P55212); assay: Second-order inhibition rate of caspase-6 was determined by progress curve method; procedure, shortened: as §1
T2 sequence (whole entry): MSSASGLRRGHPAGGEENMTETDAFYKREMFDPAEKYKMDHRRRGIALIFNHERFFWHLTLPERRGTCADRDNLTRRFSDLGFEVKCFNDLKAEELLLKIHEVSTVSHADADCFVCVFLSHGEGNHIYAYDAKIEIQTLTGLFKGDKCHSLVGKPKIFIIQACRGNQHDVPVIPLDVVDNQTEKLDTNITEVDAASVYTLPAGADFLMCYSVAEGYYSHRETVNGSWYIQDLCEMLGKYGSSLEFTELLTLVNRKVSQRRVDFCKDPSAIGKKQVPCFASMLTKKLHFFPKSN

[3] = target: Cathepsin D (Homo sapiens) (UniProt P07339); assay: Tested for inhibition of human cathepsin D by the compound; NI = No Inhibition
Chain of Cathepsin D (Homo sapiens) (P07339 65-162 limits assumed): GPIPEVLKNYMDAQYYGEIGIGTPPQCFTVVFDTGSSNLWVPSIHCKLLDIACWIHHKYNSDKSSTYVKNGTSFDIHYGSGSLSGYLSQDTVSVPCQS
Chain of Cathepsin D (Homo sapiens) (P07339 169-412 limits assumed): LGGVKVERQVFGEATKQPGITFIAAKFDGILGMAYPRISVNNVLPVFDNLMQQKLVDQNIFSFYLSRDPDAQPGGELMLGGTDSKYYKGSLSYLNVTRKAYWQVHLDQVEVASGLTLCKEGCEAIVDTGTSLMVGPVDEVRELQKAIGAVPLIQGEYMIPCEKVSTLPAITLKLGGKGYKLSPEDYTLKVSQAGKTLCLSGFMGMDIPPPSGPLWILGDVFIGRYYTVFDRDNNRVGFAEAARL

Caspase-8 (Homo sapiens) [4] = target: Caspase-8 (Homo sapiens) (UniProt Q14790); assay: Second-order inhibition rate of caspase-8 was determined by progress curve method; procedure, shortened: as §1
Chain of Caspase-8 (Homo sapiens) (Q14790 217-374 limits assumed): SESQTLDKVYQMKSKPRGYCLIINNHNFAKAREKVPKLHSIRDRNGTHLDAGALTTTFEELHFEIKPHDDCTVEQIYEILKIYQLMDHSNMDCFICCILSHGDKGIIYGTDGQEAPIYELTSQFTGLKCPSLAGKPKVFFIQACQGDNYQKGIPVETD
Chain of Caspase-8 (Homo sapiens) (Q14790 385-479 limits assumed): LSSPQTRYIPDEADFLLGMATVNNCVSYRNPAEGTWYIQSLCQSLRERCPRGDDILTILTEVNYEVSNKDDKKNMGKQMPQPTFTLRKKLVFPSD

Caspase-1 (Homo sapiens) = target: T3, Caspase-1 (Homo sapiens) (UniProt P29466); assay: Second-order inhibition rate of caspase-1 was determined by progress curve method
T3 sequence (whole entry): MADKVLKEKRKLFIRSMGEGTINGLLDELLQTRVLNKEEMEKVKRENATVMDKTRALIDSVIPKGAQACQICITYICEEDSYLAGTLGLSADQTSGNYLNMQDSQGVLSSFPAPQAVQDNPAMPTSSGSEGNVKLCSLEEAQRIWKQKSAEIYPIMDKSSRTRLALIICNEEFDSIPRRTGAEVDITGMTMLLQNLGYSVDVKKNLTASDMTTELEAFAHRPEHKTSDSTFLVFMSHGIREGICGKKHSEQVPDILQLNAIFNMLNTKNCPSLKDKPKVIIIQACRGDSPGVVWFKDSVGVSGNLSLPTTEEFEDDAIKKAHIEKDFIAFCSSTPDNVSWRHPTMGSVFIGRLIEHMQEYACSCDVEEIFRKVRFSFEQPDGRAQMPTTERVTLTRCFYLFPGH
Procedure, shortened: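 Caspase-1 assay buffer: 100 mM HEPES, 0.5 mM EDTA, 20% (v/v) glycerol, 5 mM DTT, pH 7.5. Substrate: Ac-YVAD-AMC.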

[5] = target: Cathepsin B (Homo sapiens) (UniProt P07858); assay: Tested for inhibition of cathepsin B by the compound
[6] = target: Granzyme B (Homo sapiens) (UniProt P10144); assay: Tested for inhibition of granzyme B by the compound
Chain of Granzyme B (Homo sapiens) (P10144 whole entry): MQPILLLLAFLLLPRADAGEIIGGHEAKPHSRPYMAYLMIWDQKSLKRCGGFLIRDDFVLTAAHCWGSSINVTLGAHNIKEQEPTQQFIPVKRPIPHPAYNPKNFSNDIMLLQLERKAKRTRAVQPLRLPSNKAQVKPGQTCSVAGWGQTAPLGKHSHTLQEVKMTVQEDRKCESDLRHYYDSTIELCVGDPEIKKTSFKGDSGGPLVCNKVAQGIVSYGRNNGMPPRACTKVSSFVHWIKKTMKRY

Pepsin A (Sus scrofa) = Pepsin A (Sus scrofa) (UniProt P00791); assay: Tested for inhibition of porcine pepsin by the compound; NI = No Inhibition
Chain of Pepsin A (Sus scrofa) (P00791 60-385 limits assumed): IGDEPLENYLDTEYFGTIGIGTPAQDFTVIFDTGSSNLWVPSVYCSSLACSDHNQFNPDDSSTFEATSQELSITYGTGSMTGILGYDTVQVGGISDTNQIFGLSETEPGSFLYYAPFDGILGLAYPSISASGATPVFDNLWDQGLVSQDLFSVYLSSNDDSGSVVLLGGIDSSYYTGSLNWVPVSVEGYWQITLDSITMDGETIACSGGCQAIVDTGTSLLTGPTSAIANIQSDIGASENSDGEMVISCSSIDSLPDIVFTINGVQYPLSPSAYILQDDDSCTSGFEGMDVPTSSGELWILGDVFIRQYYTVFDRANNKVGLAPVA

[7] = target: Plasmepsin II (Plasmodium falciparum) (UniProt P46925); assay: Inhibition of plasmepsin-2 from Plasmodium falciparum; NI = No Inhibition
Chain of Plasmepsin II (Plasmodium falciparum) (P46925 125-453 limits assumed): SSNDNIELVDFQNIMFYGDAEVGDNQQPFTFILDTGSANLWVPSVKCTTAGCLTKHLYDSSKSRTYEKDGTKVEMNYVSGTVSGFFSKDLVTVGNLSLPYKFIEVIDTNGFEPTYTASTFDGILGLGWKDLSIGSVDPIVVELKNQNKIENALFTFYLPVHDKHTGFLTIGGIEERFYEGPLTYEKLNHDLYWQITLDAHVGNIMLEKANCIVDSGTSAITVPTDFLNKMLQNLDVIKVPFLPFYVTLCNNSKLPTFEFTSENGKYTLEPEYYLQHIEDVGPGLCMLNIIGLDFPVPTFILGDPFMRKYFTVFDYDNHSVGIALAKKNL

[8] = target: Human immunodeficiency virus type 1 protease (Human immunodeficiency virus 1) (UniProt Q72874); assay: Tested for inhibition of HIV-1 protease by the compound; NI = No Inhibition
Papain (Carica papaya) [9] = target: T4, Papain (Carica papaya) (UniProt P00784); assay: Tested for inhibition of papain by the compound
T4 sequence (whole entry): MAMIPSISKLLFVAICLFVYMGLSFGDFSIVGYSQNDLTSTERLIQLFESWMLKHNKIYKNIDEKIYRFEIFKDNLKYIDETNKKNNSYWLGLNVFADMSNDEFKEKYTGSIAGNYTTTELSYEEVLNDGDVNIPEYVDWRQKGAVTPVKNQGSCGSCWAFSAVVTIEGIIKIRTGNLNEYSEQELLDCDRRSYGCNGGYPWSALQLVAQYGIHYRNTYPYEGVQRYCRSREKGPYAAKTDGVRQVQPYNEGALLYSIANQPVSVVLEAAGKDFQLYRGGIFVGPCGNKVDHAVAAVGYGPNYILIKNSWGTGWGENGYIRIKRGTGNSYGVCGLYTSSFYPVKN

Cathepsin B [10] = assay: Tested for inhibition of cathepsin B by the compound
[11] = Tested for inhibition of chymotrypsinogen by the compound; NI = No Inhibition
[12] = target: Cathepsin B (Homo sapiens) (UniProt P07858); assay: Tested for inhibition of cathepsin B by the compound; NI = No Inhibition
Papain (Carica papaya) [13] = target: T4, Papain (Carica papaya); assay: Tested for inhibition of papain by the compound; NI = No Inhibition
Cathepsin B [14] = assay: Tested for inhibition of cathepsin B by the compound; NI = No Inhibition
[15] = target: Human immunodeficiency virus type 1 protease (Human immunodeficiency virus 1) (UniProt Q72874); assay: Tested for inhibition of HIV-1 protease; NI = No Inhibition
[16] = Tested for inhibition of chymotrypsinogen by the compound; ND = Not determined
Caspase-3 (Homo sapiens) [17] = target: T1, Caspase-3 (Homo sapiens); assay: Second-order inhibition rate of caspase-3 was determined by progress curve method; No inhibition; procedure, shortened: as §1
Caspase-6 (Homo sapiens) [18] = target: T2, Caspase-6 (Homo sapiens); assay: Second-order inhibition rate of caspase-6 was determined by progress curve method; No inhibition; procedure, shortened: as §1
Caspase-8 (Homo sapiens) [19] = target: Caspase-8 (Homo sapiens) (UniProt Q14790); assay: Second-order inhibition rate of caspase-8 was determined by progress curve method; No inhibition; procedure, shortened: as §1
[20] = target: Granzyme B (Homo sapiens) (UniProt P10144); assay: Tested for inhibition of granzyme B by the compound; NI = No Inhibition

Row | Structure (SMILES) | k2 (Caspase-3 (Homo sapiens) [1]) [M⁻¹ s⁻¹] | k2 (Caspase-6 (Homo sapiens) [2]) [M⁻¹ s⁻¹] | k obs / 1 [3] | k2 (Caspase-8 (Homo sapiens) [4]) [M⁻¹ s⁻¹] | k2 (Caspase-1 (Homo sapiens)) [M⁻¹ s⁻¹] | k obs / 1 (Pepsin A (Sus scrofa)) | k obs / 1 [7] | k obs / 1 [8] | k obs / 1 [11] | k obs / 1 [12] | k obs / 1 (Papain (Carica papaya) [13]) | k obs / 1 (Cathepsin B [14]) | other results
1 | CC(C)[C@H](NC(=O)CCc1ccccc1)C(=O)N[C@@H](C)C(=O)NN(CC(=O)O)C(=O)[C@H]1O[C@@H]1C(=O)OCc1ccccc1 (stereo in doubt; 23d(S,S)) | 1470 | 165 | inactive | 1560 | 52100 | inactive | inactive | inactive | – | – | – | – | k obs / 1 [5]: < 10 M⁻¹ s⁻¹; k obs / 1 [6]: < 0.3 M⁻¹ s⁻¹
2 | CCOC(=O)[C@H]1O[C@@H]1C(=O)N(CC(=O)O)NC(=O)[C@@H](NC(=O)[C@H](CCC(=O)O)NC(=O)[C@@H](NC(=O)OCc1ccccc1)[C@@H](C)CC)[C@@H](C)O | 4080 | 45800 | inactive | 52800 | 12400 | inactive | inactive | inactive | – | inactive | – | inactive | k obs / 1 [6]: 0.65 M⁻¹ s⁻¹
3 | CCOC(=O)[C@H]1O[C@@H]1C(=O)N(CC(=O)O)NC(=O)[C@H](C)NC(=O)[C@@H](NC(=O)CCc1ccccc1)C(C)C | 1040 | 75 | inactive | 1570 | 32200 | inactive | inactive | – | – | – | – | – | k obs / 1 [15]: inactive
4 | CCOC(=O)[C@@H]1O[C@H]1C(=O)N(CC(=O)O)NC(=O)[C@@H](NC(=O)C(CCC(=O)O)NC(=O)[C@H](CC(=O)O)NC(=O)OCc1ccccc1)C(C)C (stereo partly drawn) | 464000 | 475 | inactive | 785 | 4320 | inactive | inactive | inactive | inactive | inactive | inactive | inactive | k obs / 1 [6]: < 0.1 M⁻¹ s⁻¹
5 | CCOC(=O)[C@@H]1O[C@H]1C(=O)N(CC(=O)O)NC(=O)[C@H](C)NC(=O)[C@@H](NC(=O)CCc1ccccc1)C(C)C | – | – | – | – | 6290 | – | – | – | – | – | – | – | k2 (Caspase-3 (Homo sapiens) [17]): inactive; k2 (Caspase-6 (Homo sapiens) [18]): inactive; k2 (Caspase-8 (Homo sapiens) [19]): inactive
6 | CC(C)[C@H](NC(=O)CCc1ccccc1)C(=O)N[C@@H](C)C(=O)NN(CC(=O)O)C(=O)[C@H]1O[C@@H]1CCc1ccccc1 | – | – | – | – | 300 | – | – | – | inactive | inactive | inactive | inactive | –
7 | CC(C)[C@H](NC(=O)CCc1ccccc1)C(=O)N[C@@H](C)C(=O)NN(CC(=O)O)C(=O)[C@@H]1O[C@H]1C(=O)NCCc1ccccc1 | – | – | – | – | 950 | – | – | – | – | – | – | – | k2 (Caspase-3 (Homo sapiens) [17]): inactive; k2 (Caspase-6 (Homo sapiens) [18]): inactive; k2 (Caspase-8 (Homo sapiens) [19]): inactive

Continued, in another order:

Row | k2 (Caspase-3 (Homo sapiens) [1]) [M⁻¹ s⁻¹] | k2 (Caspase-6 (Homo sapiens) [2]) [M⁻¹ s⁻¹] | k obs / 1 [3] | k2 (Caspase-8 (Homo sapiens) [4]) [M⁻¹ s⁻¹] | k2 (Caspase-1 (Homo sapiens)) [M⁻¹ s⁻¹] | k obs / 1 (Pepsin A (Sus scrofa)) | k obs / 1 [7] | k obs / 1 [8] | k obs / 1 [11] | k obs / 1 [12] | k obs / 1 (Papain (Carica papaya) [13]) | k obs / 1 (Cathepsin B [14]) | Structure (SMILES) | other results
8 | 680 | – | – | – | 18100 | – | – | – | 21 M⁻¹ s⁻¹ | – | – | – | CC(C)[C@H](NC(=O)CCc1ccccc1)C(=O)N[C@@H](C)C(=O)NN(CC(=O)O)C(=O)[C@H]1O[C@@H]1C(=O)OCc1ccccc1 (stereo in doubt) | k obs / 1 [5]: < 10 M⁻¹ s⁻¹; k obs / 1 (Papain (Carica papaya) [9]): < 10 M⁻¹ s⁻¹; k obs / 1 (Cathepsin B [10]): No inhibition
9 | 1.07e+06 | 5440 | – | 95500 | 11800 | – | – | – | 46 M⁻¹ s⁻¹ | inactive | inactive | inactive | CCOC(=O)[C@H]1O[C@@H]1C(=O)N(CC(=O)O)NC(=O)[C@@H](NC(=O)[C@H](CCC(=O)O)NC(=O)[C@H](CC(=O)O)NC(=O)OCc1ccccc1)C(C)C | k obs / 1 [6]: < 0.1 M⁻¹ s⁻¹
10 | 50500 | 4180 | inactive | 195000 | 58500 | inactive | inactive | inactive | – | – | – | – | CCOC(=O)[C@H]1O[C@@H]1C(=O)N(CC(=O)O)NC(=O)[C@@H](NC(=O)[C@H](CCC(=O)O)NC(=O)OCc1ccccc1)C(C)C | k obs / 1 [16]: 86 M⁻¹ s⁻¹
11 | 3250 | 4390 | – | 34700 | 19600 | – | – | – | 15 M⁻¹ s⁻¹ | inactive | inactive | inactive | CCOC(=O)[C@@H]1O[C@H]1C(=O)N(CC(=O)O)NC(=O)[C@@H](NC(=O)C(CCC(=O)O)NC(=O)[C@H](CC(C)C)NC(=O)OCc1ccccc1)[C@@H](C)O (stereo partly drawn) | –
12 | – | – | – | – | 330 | – | – | – | – | – | – | – | CC(C)[C@H](NC(=O)CCc1ccccc1)C(=O)N[C@@H](C)C(=O)NN(CC(=O)O)C(=O)[C@@H]1O[C@H]1C(=O)N[C@@H](Cc1ccccc1)C(N)=O | k2 (Caspase-3 (Homo sapiens) [17]): inactive; k2 (Caspase-6 (Homo sapiens) [18]): inactive; k2 (Caspase-8 (Homo sapiens) [19]): inactive
13 | – | – | – | – | 400 | – | – | – | – | – | – | – | CC(C)[C@H](NC(=O)CCc1ccccc1)C(=O)N[C@@H](C)C(=O)NN(CC(=O)O)C(=O)[C@@H]1O[C@H]1C(=O)NCC(O)c1ccccc1 (stereo partly drawn) | k2 (Caspase-3 (Homo sapiens) [17]): inactive; k2 (Caspase-6 (Homo sapiens) [18]): inactive; k2 (Caspase-8 (Homo sapiens) [19]): inactive
14 | 3210 | 8620 | inactive | 61200 | 25700 | inactive | inactive | inactive | 36 M⁻¹ s⁻¹ | inactive | inactive | inactive | CCOC(=O)[C@H]1O[C@@H]1C(=O)N(CC(=O)O)NC(=O)[C@@H](NC(=O)C(CCC(=O)O)NC(=O)[C@H](CC(C)C)NC(=O)OCc1ccccc1)[C@@H](C)O (stereo partly drawn) | k obs / 1 [20]: inactive
